# Measurements of several laboratories.
# Lines come from different studies, so protocols differ.
# Target: Calcium/calmodulin-dependent protein kinase type 1D (CAMK1D, Homo sapiens, UniProt Q8IU85)
SMILES,test,conditions,endpoint,result
Cn1c2c(c3ccc(Cl)c(Cl)c31)C(C#N)C1(CCNCC1)NC2=O (racemic),"thermal stability, DSF",10 µM,ΔTm,1.2 °C
CC(C)(O)[C@H]1CC[C@H](Nc2ccc3ncc(-c4cccc(C(F)(F)F)c4)n3n2)CC1,"enzyme activity, inhibitor",1 µM,remaining activity,83.7%
COc1cc(-c2cn(C3CCc4ccccc4N(CC(F)(F)F)C3=O)nn2)ccc1-n1ccc(C)n1 (stereo not shown),"cell-free assay, competition with immobilised ligand",1 µM,remaining binding,100%
CNC(=O)c1cc(Oc2ccc(NC(=O)Nc3ccc(Cl)c(C(F)(F)F)c3)cc2)ccn1,"enzyme activity, inhibitor",10 µM,inhibition,22%
Nc1nc(Nc2ccc(S(N)(=O)=O)cc2)nn1C(=O)c1c(F)cccc1F,cell-free assay,0.5 µM,remaining signal,97.7%
Cc1cc(NC(=O)c2cccc3cc(-c4cccc5[nH]nc(N)c45)ccc23)ccc1F,"enzyme activity, inhibitor",0.1 µM,activity vs control,102%
O=C1c2ccccc2-c2n[nH]c3cccc1c23,"enzyme activity, inhibitor",0.5 µM,activity vs control,91.9%
CCS(=O)(=O)c1cc2cc(C[C@@](O)(CC(C)(C)c3ccc(F)cc3C(N)=O)C(F)(F)F)[nH]c2cn1,"cell-free assay, competition with immobilised ligand",1 µM,remaining binding,89%
O=C(Nc1cnn(-c2csc(C(=O)NC3COC3)c2)c1)Nc1c(F)cccc1Cl,"enzyme activity, inhibitor",5 µM,remaining activity,99.6%
Cc1cnc(NC2CCOCC2)nc1-n1cnc(C(=O)NC(CN)c2cc(F)cc(Cl)c2)c1 (stereo not shown),"enzyme activity, inhibitor, radiometric",1 µM,remaining activity,84%
O=C1CCc2cc(Nc3cc(OC4CCOCC4)c([N+](=O)[O-])cc3Cl)ccc2N1,"cell-free assay, competition with immobilised ligand",1 µM,remaining binding,100%
COc1cc2ncnc(Nc3ccc(Oc4ccccc4)cc3C)c2cc1OC,"enzyme activity, inhibitor",1 µM,inhibition,1%
CC1=C(C#N)C(c2ccc3c(c2)c(NC(=O)c2ccccc2C)nn3C)C(C#N)=C(C)N1,"cell-free assay, competition with immobilised ligand",1 µM,remaining binding,93%
Cc1ccc(Nc2nccc(N(C)c3ccc4c(C)n(C)nc4c3)n2)cc1S(N)(=O)=O,"enzyme activity, inhibitor",0.3 µM,inhibition,18%
CCCCNc1ncc2c(-c3ccc(F)cc3)nn(C[C@H]3CC[C@H](N)CC3)c2n1,"target engagement in cells, inhibitor, chemoproteomics",20 mM,inhibition,5.9%
N#CC1c2c([nH]c3c(Cl)c(Cl)ccc23)C(=O)NC12CCCCC2 (racemic),"thermal stability, DSF",10 µM,ΔTm,0.7 °C
CC(C)(C)c1nc2c(s1)c1nc(N)ncc1c1ccc(NS(=O)(=O)c3c(F)cccc3F)c(F)c12,"enzyme activity, inhibitor, radiometric",1 µM,remaining activity,97%
Cn1c2c(c3ccc(Cl)c(Cl)c31)C(C#N)C(C)(C)NC2=O (stereo not shown),"thermal stability, DSF",10 µM,ΔTm,-0.6 °C
CNCc1ccccc1-c1csc([C@H](C)Nc2nc(C)nc3cc(OC)c(OC)cc23)c1,"cell-free assay, competition with immobilised ligand",1 µM,remaining binding,100%
N#CCCc1ccc2c(c1)-c1[nH]c3ccc([N+](=O)[O-])cc3c1CC(=O)N2,cell-free assay,0.5 µM,remaining signal,91.8%
Cc1ccc(NC(=O)c2ccc(C)c(C(F)(F)F)c2)cc1C#Cc1nn(C2CCC(O)CC2)c2ncnc(N)c12 (stereo not shown),cell-free assay,10 µM,remaining signal,92%
Cn1c2c(Cl)c(Cl)ccc2c2cc[nH]c(=O)c21,"thermal stability, DSF",10 µM,ΔTm,1 °C
C[S+]([O-])c1ccc(-c2nc(-c3ccncc3)c(-c3ccc(F)cc3)[nH]2)cc1 (stereo not shown),cell-free assay,0.5 µM,remaining signal,105%
Cc1c(NC(=O)c2cc(C(N)=O)nc3cc(F)ccc23)c(C(F)(F)F)nn1Cc1ccc(C(C)(C)C)cc1,"cell-free assay, competition with immobilised ligand",1 µM,remaining binding,84%
Cc1ccc(C(=O)Nc2ccc(CN3CCN(C)CC3)c(C(F)(F)F)c2)cc1C#Cc1cnc2cccnn12,"enzyme activity, inhibitor",23.5 nM,remaining activity,86%
Cn1c2c(c3ccc(Cl)c(Cl)c31)C(C#N)C1(CCCC1)NC2=O (stereo not shown),"thermal stability, DSF",10 µM,ΔTm,0 °C
C[C@H](c1ccnc(Nc2nc3ccc(-c4cc(N(C)C)ncn4)cc3[nH]2)c1)N1CCN(C(=O)CC(F)(F)F)CC1,"cell-free assay, competition with immobilised ligand",0.1 µM,remaining binding,95%
Cn1c2c(c3ccc(Cl)c(Cl)c31)C(C#N)C1(CCOCC1)NC2=O (stereo not shown),"thermal stability, DSF",10 µM,ΔTm,-0.5 °C
CN(C)C(=O)Cn1cc(-c2nc(C3(c4ccc(-c5cnc(N)nc5)cc4)CC3)no2)cn1,"cell-free assay, competition with immobilised ligand",1 µM,remaining binding,100%
CN(CCCC(F)(F)F)c1nccc(-c2cnn3ncccc23)n1,binding,1 µM,remaining binding,86%
COc1cc(Cl)c(C(=O)N[C@@H](CN[C@H]2CC[C@@H](N)CC2)Cc2ccc(C#N)cc2)cc1-c1ccc(CN[C@H](C)c2ccc(C)cc2)o1,"enzyme activity, inhibitor",1 µM,remaining activity,88%
